Data reported in ChEMBL document CHEMBL4834416, “The Discovery of Novel ACA Derivatives as Specific TRPM2 Inhibitors that Reduce Ischemic Injury Both In Vitro and In Vivo” (J Med Chem, 2021).
pIC50: −log10 of the molar value. The source made the active and inactive calls. The calls are words filed in the database; no cut-off is given here.

Key:
[1] = Tmax in C57BL/6 mouse plasma at 0.3 mg/kg, iv by LC-MS/MS analysis; format: ADME, organism-based
[2] = AUC (0 to infinitive) in C57BL/6 mouse plasma at 1 mg/kg, iv by LC-MS/MS analysis; format: ADME, organism-based; design: time infinity, route intravenous, dose 1 mg/kg
Mus musculus [3] = assay: Neuroprotective activity in mouse model of transient middle cerebral artery occlusion-induced cerebral ischemia-reperfusion injury assessed as reduction neurological score at 1 mg/kg, iv treated for 3 hrs after onset of reperfusion by TTC staining based assay relative to control; format: functional, organism-based
SH-SY5Y [4] = assay: Neuroprotective activity against oxygen glucose deprivation/reperfusion-induced cell death in human SH-SY5Y cells assessed as cell viability at 3 uM […] by CCK8 assay relative to control; format: functional
Mus musculus [5] = assay: Neuroprotective activity in mouse model of transient middle cerebral artery occlusion-induced cerebral ischemia-reperfusion injury assessed as reduction in infarct volume at 3 mg/kg, iv treated for 3 hrs after onset of reperfusion by TTC staining based assay (reference value: 57.6 +/- 4.9%); format: functional; design: scale not given: the % may be the effect or the level left
[6] = AUC (0 to t) in C57BL/6 mouse plasma at 10 mg/kg, IG by LC-MS/MS analysis; format: ADME, organism-based; design: dose 10 mg/kg; details: po
[7] = MRT in C57BL/6 mouse plasma at 0.3 mg/kg, iv by LC-MS/MS analysis; format: ADME, organism-based
[8] = AUC (0 to infinitive) in C57BL/6 mouse plasma at 10 mg/kg, IG by LC-MS/MS analysis; format: ADME, organism-based; design: route […], time infinity, dose 10 mg/kg; details: po
Phospholipase A2 = Phospholipase A2 (Homo sapiens, UniProt P04054); assay: Inhibition of PLA2 (unknown origin) using soybean phosphatidylcholine as substrate at 10 uM preincubated for 30 mins followed incubated for 60 mins after substrate addition by microplate reader relative to control
Chain of Phospholipase A2 (P04054 23-148 limits assumed): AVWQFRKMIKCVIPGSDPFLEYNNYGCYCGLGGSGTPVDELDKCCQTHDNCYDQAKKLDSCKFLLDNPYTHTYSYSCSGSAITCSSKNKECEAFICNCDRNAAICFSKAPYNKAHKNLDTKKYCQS
In short: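 PLA2 (4 μg/L in PBS) was preincubated 30 min at 37 °C with inhibitor in 125 mM Tris. Substrate was then added for 60 min: soybean phosphatidylcholine with Tris, CaCl₂, sodium deoxycholate and 0.5% Triton X-100. Liberated free fatty acids were quantified colorimetrically at OD550. Results are % inhibition versus enzyme without inhibitor, n = 3.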

[9] = Cmax in C57BL/6 mouse plasma at 0.3 mg/kg, iv by LC-MS/MS analysis; format: ADME, organism-based; design: route intravenous, dose 0.3 mg/kg
[10] = AUC (0 to t) in C57BL/6 mouse plasma at 1 mg/kg, iv by LC-MS/MS analysis; format: ADME, organism-based; design: dose 1 mg/kg
[11] = Half life in C57BL/6 mouse plasma at 1 mg/kg, iv by LC-MS/MS analysis; format: ADME, organism-based
SH-SY5Y [12] = assay: Neuroprotective activity against oxygen glucose deprivation/reperfusion-induced cell death in human SH-SY5Y cells assessed as cell viability at 0.3 uM […] for 12 hrs by CCK8 assay relative to control; format: functional; details: read-out: Activity
Mus musculus [13] = assay: Neuroprotective activity in mouse model of transient middle cerebral artery occlusion-induced cerebral ischemia-reperfusion injury assessed as reduction neurological score at 0.3 mg/kg, iv treated for 3 hrs after onset of reperfusion by TTC staining based assay relative to control; format: functional, organism-based
[14] = MRT in C57BL/6 mouse plasma at 1 mg/kg, iv by LC-MS/MS analysis; format: ADME, organism-based
[15] = Cmax in C57BL/6 mouse plasma at 1 mg/kg, iv by LC-MS/MS analysis; format: ADME, organism-based; design: route intravenous, dose 1 mg/kg
[16] = AUC (0 to infinitive) in C57BL/6 mouse plasma at 0.3 mg/kg, iv by LC-MS/MS analysis; format: ADME, organism-based; design: time infinity, route intravenous, dose 0.3 mg/kg
[17] = Half life in C57BL/6 mouse plasma at 100 mg/kg, IG by LC-MS/MS analysis; format: ADME, organism-based; details: po
[18] = Cmax in C57BL/6 mouse plasma at 10 mg/kg, IG by LC-MS/MS analysis; format: ADME, organism-based; design: route […], dose 10 mg/kg; details: po
[19] = Clearance in C57BL/6 mouse plasma at 0.3 mg/kg, iv by LC-MS/MS analysis; format: ADME, organism-based
[20] = Tmax in C57BL/6 mouse plasma at 1 mg/kg, iv by LC-MS/MS analysis; format: ADME, organism-based
[21] = Oral bioavailability in C57BL/6 mouse plasma at 0.3 mg/kg, IG by LC-MS/MS analysis; format: ADME, organism-based
Mus musculus [22] = assay: Neuroprotective activity in mouse model of transient middle cerebral artery occlusion-induced cerebral ischemia-reperfusion injury assessed as reduction in infarct volume at 1 mg/kg, iv treated for 3 hrs after onset of reperfusion by TTC staining based assay (reference value: 52 +/- 1.7%); format: functional; design: scale not given: the % may be the effect or the level left
Mus musculus [23] = assay: Neuroprotective activity in mouse model of transient middle cerebral artery occlusion-induced cerebral ischemia-reperfusion injury assessed as reduction in infarct volume at 0.3 mg/kg, iv treated for 3 hrs after onset of reperfusion by TTC staining based assay (reference value: 52 +/- 1.7%); format: functional; design: scale not given: the % may be the effect or the level left
[24] = Tmax in C57BL/6 mouse plasma at 10 mg/kg, IG by LC-MS/MS analysis; format: ADME, organism-based; details: po
[25] = Half life in C57BL/6 mouse plasma at 10 mg/kg, IG by LC-MS/MS analysis; format: ADME, organism-based; details: po
[26] = Half life in C57BL/6 mouse plasma at 3 mg/kg, iv by LC-MS/MS analysis; format: ADME, organism-based
[27] = AUC (0 to infinitive) in C57BL/6 mouse plasma at 3 mg/kg, iv by LC-MS/MS analysis; format: ADME, organism-based; design: time infinity, route intravenous, dose 3 mg/kg
[28] = Toxicity in C57BL/6 mouse assessed as adverse effect at 100 mg/kg, IG; format: organism-based; details: in vivo, po
[29] = Cmax in C57BL/6 mouse plasma at 3 mg/kg, iv by LC-MS/MS analysis; format: ADME, organism-based; design: route intravenous, dose 3 mg/kg
[30] = target: T1, Transient receptor potential cation channel subfamily M member 2 (Homo sapiens, UniProt O94759); assay: Inhibition of human TRPM2 expressed in HEK293T cells assessed as blocked of ADPR-activated current by whole cell patch clamp electrophysiology; format: cell-based
T1 sequence (O94759 whole entry): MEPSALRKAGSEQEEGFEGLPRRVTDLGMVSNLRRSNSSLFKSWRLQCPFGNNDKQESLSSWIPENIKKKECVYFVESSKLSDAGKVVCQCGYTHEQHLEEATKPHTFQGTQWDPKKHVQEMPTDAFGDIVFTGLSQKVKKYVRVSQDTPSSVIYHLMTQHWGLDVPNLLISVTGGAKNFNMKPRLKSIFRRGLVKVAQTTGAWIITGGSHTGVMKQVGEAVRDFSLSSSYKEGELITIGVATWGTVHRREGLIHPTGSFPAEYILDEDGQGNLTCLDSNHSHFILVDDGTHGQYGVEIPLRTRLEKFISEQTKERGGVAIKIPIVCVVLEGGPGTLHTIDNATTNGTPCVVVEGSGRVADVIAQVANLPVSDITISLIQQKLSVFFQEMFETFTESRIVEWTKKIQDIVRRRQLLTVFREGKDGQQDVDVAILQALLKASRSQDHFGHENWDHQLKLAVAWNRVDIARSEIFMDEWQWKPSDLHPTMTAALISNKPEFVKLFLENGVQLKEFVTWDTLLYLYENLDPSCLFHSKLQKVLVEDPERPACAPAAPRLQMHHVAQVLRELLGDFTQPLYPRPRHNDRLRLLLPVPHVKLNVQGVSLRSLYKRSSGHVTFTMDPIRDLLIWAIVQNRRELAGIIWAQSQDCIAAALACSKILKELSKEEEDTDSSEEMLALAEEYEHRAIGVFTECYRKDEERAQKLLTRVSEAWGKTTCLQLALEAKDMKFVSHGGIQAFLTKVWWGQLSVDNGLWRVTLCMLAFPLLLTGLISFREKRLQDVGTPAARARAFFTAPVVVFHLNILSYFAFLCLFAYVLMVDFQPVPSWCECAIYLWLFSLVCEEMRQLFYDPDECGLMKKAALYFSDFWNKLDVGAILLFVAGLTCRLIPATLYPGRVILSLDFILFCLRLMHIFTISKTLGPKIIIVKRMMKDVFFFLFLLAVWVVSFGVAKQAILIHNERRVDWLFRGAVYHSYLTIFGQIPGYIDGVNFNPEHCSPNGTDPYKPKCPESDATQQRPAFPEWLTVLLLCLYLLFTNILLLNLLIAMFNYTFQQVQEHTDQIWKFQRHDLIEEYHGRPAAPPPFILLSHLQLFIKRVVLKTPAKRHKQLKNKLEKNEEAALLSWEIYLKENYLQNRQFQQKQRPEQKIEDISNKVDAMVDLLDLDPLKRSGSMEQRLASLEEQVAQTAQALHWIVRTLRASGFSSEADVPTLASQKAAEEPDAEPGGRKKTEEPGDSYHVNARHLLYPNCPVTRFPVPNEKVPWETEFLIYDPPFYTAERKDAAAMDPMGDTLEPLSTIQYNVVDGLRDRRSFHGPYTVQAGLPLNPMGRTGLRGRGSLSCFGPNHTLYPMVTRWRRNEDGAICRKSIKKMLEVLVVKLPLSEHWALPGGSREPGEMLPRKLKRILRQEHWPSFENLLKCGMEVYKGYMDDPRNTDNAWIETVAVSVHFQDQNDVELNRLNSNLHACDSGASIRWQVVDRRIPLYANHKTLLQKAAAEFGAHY

[31] = target: T1, Transient receptor potential cation channel subfamily M member 2; assay: Inhibition of human TRPM2 expressed in HEK293T cells assessed as suppression of H2O2-induced calcium flux at 1 uM measured after 30 mins by Fluo-3/AM assay; format: cell-based
SH-SY5Y [32] = assay: Cytotoxicity against human SH-SY5Y cells assessed as toxicity at 30 uM incubated for 24 hrs by CCK-8 assay; format: cell-based
In short: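 SH-SY5Y cells were seeded at 2 × 10⁴ per well and grown 12 h at 37 °C. They were then treated with compound (1–30 μM) under normoxic, normal-glucose conditions for 24 h. CCK-8 (10%) was added for 2 h at 37 °C and OD450 read. Viability was taken relative to untreated control after blank subtraction, with three replicate wells.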

[33] = target: Transient receptor potential cation channel subfamily M member 8 (Homo sapiens, UniProt Q7Z2W7); assay: Inhibition of human TRPM8 expressed in HEK293T cells assessed as blocked of menthol-activated current at 10 uM by whole cell patch clamp electrophysiology relative to control; format: cell-based
Chain of Transient receptor potential cation channel subfamily M member 8 (Q7Z2W7 whole entry, looked up, the tested form may be a part): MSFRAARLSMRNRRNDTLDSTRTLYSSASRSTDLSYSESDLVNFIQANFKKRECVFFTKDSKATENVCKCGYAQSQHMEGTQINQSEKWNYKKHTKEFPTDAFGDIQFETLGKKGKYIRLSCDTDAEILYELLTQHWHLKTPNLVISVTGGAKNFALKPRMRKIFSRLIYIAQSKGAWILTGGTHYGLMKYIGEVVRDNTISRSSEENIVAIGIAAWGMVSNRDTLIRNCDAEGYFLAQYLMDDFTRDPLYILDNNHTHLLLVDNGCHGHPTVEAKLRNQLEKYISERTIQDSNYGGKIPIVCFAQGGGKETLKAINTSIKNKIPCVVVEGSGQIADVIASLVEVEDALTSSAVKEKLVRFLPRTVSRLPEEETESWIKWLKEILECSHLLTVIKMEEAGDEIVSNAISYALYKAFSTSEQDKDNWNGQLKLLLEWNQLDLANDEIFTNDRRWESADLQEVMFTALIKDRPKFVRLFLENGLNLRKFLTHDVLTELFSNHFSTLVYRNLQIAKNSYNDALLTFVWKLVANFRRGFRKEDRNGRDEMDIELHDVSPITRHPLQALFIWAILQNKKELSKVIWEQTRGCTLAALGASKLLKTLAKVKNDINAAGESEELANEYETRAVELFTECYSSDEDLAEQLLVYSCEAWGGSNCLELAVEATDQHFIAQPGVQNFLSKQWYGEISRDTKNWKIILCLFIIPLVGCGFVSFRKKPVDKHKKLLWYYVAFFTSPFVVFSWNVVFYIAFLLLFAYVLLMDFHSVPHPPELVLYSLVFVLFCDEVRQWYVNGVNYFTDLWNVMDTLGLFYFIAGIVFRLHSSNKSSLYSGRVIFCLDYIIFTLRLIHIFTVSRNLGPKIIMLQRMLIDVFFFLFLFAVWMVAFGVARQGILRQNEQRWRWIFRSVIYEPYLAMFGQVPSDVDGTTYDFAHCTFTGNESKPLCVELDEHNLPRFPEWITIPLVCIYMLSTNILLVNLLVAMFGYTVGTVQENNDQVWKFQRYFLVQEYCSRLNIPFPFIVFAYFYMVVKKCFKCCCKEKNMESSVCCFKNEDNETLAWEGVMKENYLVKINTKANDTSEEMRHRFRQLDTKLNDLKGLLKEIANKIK
In short: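 Whole-cell patch clamp was run at room temperature on HEK293T cells transiently cotransfected with human TRPM8 plus GFP, 24–48 h before recording. ECS was 145 NaCl, 5.6 KCl, 2 MgCl₂, 1.2 CaCl₂, 10 HEPES, pH 7.2. Current was activated with 1 mM menthol, and compound was perfused at least 60 s after it stabilized. Inhibition was calculated relative to stable agonist current minus residual current; n = 3–6.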

O=C(/C=C/c1ccc(-c2cccc(C(F)(F)F)c2)cc1)Nc1ccccc1C(=O)O
Tmax [1]: 4.8 min
AUC(0-inf) [2]: 18900 ng·h/mL
Activity (Mus musculus [3]): inactive
Activity (SH-SY5Y [4]): Active
Activity (Mus musculus [5]): 38.9%
AUC(0-t) [6]: 157000 ng·h/mL
MRT [7]: 1.19 h
AUC(0-inf) [8]: 160000 ng·h/mL
inhibition (Phospholipase A2): 14.8%
Cmax [9]: 5070 ng/mL
AUC(0-t) [10]: 18500 ng·h/mL
half-life [11]: 1.7 h
viability at 0.3 µM (SH-SY5Y [12]): 68.7%
Activity (Mus musculus [13]): inactive
MRT [14]: 1.7 h
Cmax [15]: 13000 ng/mL
AUC(0-inf) [16]: 5450 ng·h/mL
half-life [17]: 3.62 h
Cmax [18]: 58400 ng/mL
clearance [19]: 0.917 mL/min/kg
Tmax [20]: 4.8 min
bioavailability [21]: 90.4%
Activity (Mus musculus [22]): 38.5%
Activity (Mus musculus [23]): 39.8%
Tmax [24]: 0.5 h
half-life [25]: 1.42 h
half-life [26]: 1.34 h
AUC(0-inf) [27]: 40900 ng·h/mL
Activity [28]: Non-Toxic
Cmax [29]: 24300 ng/mL
pIC50 [30]: 6.10
inhibition [31]: > 45%
Activity (SH-SY5Y [32]): < 10%
inhibition [33]: 22.6%
